Reference: ChEMBL document CHEMBL1221318, “Two distinct classes of novel pyrazolinecarboxamides as potent cannabinoid CB1 receptor agonists” (Bioorg Med Chem Lett, 2010)
Calls of active or inactive are those of the source. The rule behind the calls is not given here.

What was measured:
Cannabinoid receptor 1 [1] = molecular target: T1, Cannabinoid receptor 1 (Homo sapiens, UniProt P21554); test: Displacement of [3H]CP-55940 from human recombinant CB1 receptor expressed in CHO cells; type: cell-based
Cannabinoid receptor 1 [2] = molecular target: T1, Cannabinoid receptor 1; test: Agonist activity at human recombinant CB1 receptor expressed in CHO cells assessed as effect on CP-55940 induced PLA2 activation by [3H]arachidonic acid release assay; type: functional, cell-based; conditions: for Kb: read-out: pA2 (converted)
Cannabinoid receptor 2 [3] = molecular target: T2, Cannabinoid receptor 2 (Homo sapiens, UniProt P34972); test: Displacement of [3H]CP-55940 from human recombinant CB2 receptor expressed in CHO cells; type: cell-based
Cannabinoid receptor 2 [4] = molecular target: T2, Cannabinoid receptor 2; test: Inverse agonist activity at human recombinant CB2 receptor expressed in CHOK1 cells assessed as effect on forskolin-stimulated adenylate cyclase activity by cAMP accumulation assay; type: functional, cell-based, CHO-K1
Summary of the method: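 CHO-K1 cells expressing human CB2, grown in serum-supplemented medium with glutamine, Hygromycin B and G418 at 37 °C, 5% CO2. Confluent cells loaded with [3H]adenine for 2 h, then 20 min in PBS with 1 mM IBMX and 3×10^-7 M forskolin ± compound (10^-10–10^-6 M). Stopped with TCA; [3H]cAMP/[3H]ATP separated on Dowex/alumina, scintillation counted, basal subtracted; […], two independent experiments in triplicate.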

Rattus norvegicus = test: Neuroprotective activity in Lewis rat assessed as reduction of experimental autoallergic encephalomyelitis-induced motor deficits at 20 mg/kg, po qd for 11 days; type: functional, organism-based; parameters: dose 20 mg/kg
Summary of the method: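 Male Lewis rats, 175–225 g, inoculated day 0 by subcutaneous hind-paw injection, under isoflurane, of a saline emulsion of complete Freund adjuvant, M. tuberculosis H37RA and guinea pig myelin basic protein. Oral dosing once daily from day one. Motor dysfunction scored daily on a 0–10 scale, with body weights; paralysis intensity analysed as AUC and average score.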

T1 sequence (P21554 whole entry): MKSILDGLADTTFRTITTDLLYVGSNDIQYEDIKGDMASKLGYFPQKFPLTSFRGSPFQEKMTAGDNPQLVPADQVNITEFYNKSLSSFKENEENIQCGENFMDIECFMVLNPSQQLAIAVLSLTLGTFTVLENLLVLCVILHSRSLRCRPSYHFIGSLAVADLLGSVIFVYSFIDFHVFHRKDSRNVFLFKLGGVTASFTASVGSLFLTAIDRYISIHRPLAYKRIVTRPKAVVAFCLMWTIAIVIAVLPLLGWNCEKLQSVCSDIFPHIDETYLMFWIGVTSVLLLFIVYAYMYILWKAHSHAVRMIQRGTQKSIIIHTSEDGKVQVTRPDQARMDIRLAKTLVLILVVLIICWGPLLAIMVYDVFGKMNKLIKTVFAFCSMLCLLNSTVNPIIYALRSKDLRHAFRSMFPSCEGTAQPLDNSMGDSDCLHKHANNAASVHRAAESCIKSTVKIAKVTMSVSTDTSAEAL
T2 sequence (P34972 whole entry): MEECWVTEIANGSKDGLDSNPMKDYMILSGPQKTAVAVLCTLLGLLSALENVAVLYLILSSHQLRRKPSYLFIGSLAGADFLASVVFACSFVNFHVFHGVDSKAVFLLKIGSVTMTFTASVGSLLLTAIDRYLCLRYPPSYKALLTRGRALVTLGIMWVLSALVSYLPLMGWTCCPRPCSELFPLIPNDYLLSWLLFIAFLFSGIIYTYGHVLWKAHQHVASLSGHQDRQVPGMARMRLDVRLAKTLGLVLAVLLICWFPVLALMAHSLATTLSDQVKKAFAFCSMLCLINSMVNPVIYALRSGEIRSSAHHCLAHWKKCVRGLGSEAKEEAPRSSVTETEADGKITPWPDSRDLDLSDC

Compound | Ki (Cannabinoid receptor 1 [1]) [nM] | EC50 (Cannabinoid receptor 1 [2]) [nM] | Ki (Cannabinoid receptor 2 [3]) [nM] | Kb (Cannabinoid receptor 1 [2]) [nM] | pA2 (Cannabinoid receptor 1 [2]; cho) | EC50 (Cannabinoid receptor 2 [4]) [nM] | Activity (Rattus norvegicus)
CCCCCC1=NN(C(=O)NC(C)(C)c2ccccc2)CC1c1ccccc1 (stereo unspecified) | 3.26 | 3.98 | 17.6 |  |  |  | 
CCCCC1=NN(C(=O)NC(C)(C)c2ccc(F)cc2)CC1c1cccc(F)c1 (stereo unspecified) | 44.9 | 100 | 74 |  |  |  | 
CCCCCC1=NN(C(=O)NC[C@@H]2CC[C@H]3C[C@@H]2C3(C)C)CC1c1ccccc1 (stereo partly specified) | 15.6 | 2000 | 13.3 |  |  |  | 
CCCCCC1=NN(C(=O)NCC23CC4CC(CC(C4)C2)C3)CC1c1ccccc1 (stereo unspecified) | 16.1 |  |  |  |  |  | 
CCCCCC1=NN(C(=O)NC23CC4CC(CC(C4)C2)C3)CC1c1ccccc1 (stereo unspecified) | 68 | 398 | 14.9 |  |  |  | 
CCCCC1=NN(C(=O)NC(C)(C)c2ccccc2)CC1c1ccccc1 (stereo unspecified) | 14.2 | 3.98 | 35.6 |  |  |  | 
CCCCCN1N=C(C(=O)N[C@H]2C[C@H]3CC[C@]2(C)C3(C)C)CC1c1ccccc1F (stereo partly specified) | 6.1 | 3.98 | 9.1 | 7.94 |  |  | 
CCCCCC1=NN(C(=O)c2cccc3ccccc23)CC1c1ccccc1 (stereo unspecified) | 164 | 31.6 | 103 |  |  |  | 
CCCCCC1=NN(C(=O)NC2CCCCCC2)CC1c1ccccc1 (stereo unspecified) | 15.3 |  | 19.8 |  |  |  | 
CCCCCN1N=C(C(=O)N[C@H]2C[C@H]3CC[C@]2(C)C3(C)C)CC1c1ccccc1 (stereo partly specified) | 4.7 | 5.01 | 20.1 | 7.94 |  |  | 
CCCCCC1=NN(C(=O)NC2CCCCCCC2)CC1c1ccccc1 (stereo unspecified) | 11.9 |  | 26.6 |  |  |  | 
CCCCCC1=NN(C(=O)Nc2ccccc2C(F)(F)F)CC1c1ccccc1 (stereo unspecified) | 70 |  | 15 |  |  |  | 
CCCCCC1=NN(C(=O)NC2C[C@H]3CCC2(C)C3(C)C)CC1c1ccccc1 (single isomer, unassigned) | 8.3 | 3.98 | 5.3 |  | 8.1 | 3.16 | Active
CCCCCC1=NN(C(=O)NC2CCCc3ccccc32)CC1c1ccccc1 (stereo unspecified) | 33.1 |  | 22.5 |  |  |  | 
CCCCCC1=NN(C(=O)NCc2ccccc2)CC1c1ccccc1 (stereo unspecified) | 51 | 398 | 260 |  |  |  | 
CCCCCC1=NN(C(=O)N[C@H]2C[C@H]3CC[C@]2(C)C3(C)C)CC1c1ccccc1 (stereo in doubt; 9) | 28.5 | 0.631 | 7.4 | 7.94 |  |  | 
CCCCC1=NN(C(=O)NC(C)(C)c2ccccc2)C(C)(C)C1c1ccccc1 (stereo unspecified) | 9 |  | 11.9 |  |  |  | 
CCCCC1=NN(C(=O)NC(C)(C)c2ccc(F)cc2)CC1c1ccccc1F (stereo unspecified) | 32 | 126 | 89 |  |  |  | 
CCCCCN1N=C(C(=O)NC(C)(C)c2ccc(F)cc2)CC1c1ccccc1 (stereo unspecified) | 118 | 3.98 | 121 | 7.94 |  |  | 
CCCCCC1=NN(C(=O)NC2C3CC4CC(C3)CC2C4)CC1c1ccccc1 (stereo unspecified) | 6.4 | 25.1 | 6.3 |  |  |  | 
CCCCCC1=NN(C(=O)NCC2CCCCC2)CC1c1ccccc1 (stereo unspecified) | 15.3 |  | 53 |  |  |  | 
CCCCCC1=NN(C(=O)N[C@H]2CC3CC[C@]2(C)C3(C)C)CC1c1ccccc1 (single isomer, unassigned) | 46.8 | 158 | 36 |  |  |  | 
CCCCCCC(C)(C)c1cc(O)c2c(c1)OC(C)(C)[C@@H]1CCC(=O)C[C@@H]21 [NABILONE] | 5.1 | 3.98 | 17.6 |  |  |  | 
CCCCCC1=NN(C(=O)NC2CCCCC2)CC1c1ccccc1 (stereo unspecified) | 52 |  | 79 |  |  |  | 
CCCCCN1N=C(C(=O)NC2C3CC4CC(C3)CC2C4)CC1c1ccccc1 (stereo unspecified) | 9.2 |  | 7.1 | 7.94 |  |  | 
CCCCCC1=NN(C(=O)Nc2cccc3ccccc23)CC1c1ccccc1 (stereo unspecified) | 7.4 | 1580 | 36.6 |  |  |  | 
CCCCC1=NN(C(=O)N[C@H]2C[C@H]3CC[C@]2(C)C3(C)C)C(C)(C)C1c1ccccc1 (stereo partly specified) | 16.1 |  | 3.4 |  |  |  | 
CCCCC1=NN(C(=O)NC(C)(C)c2ccccc2)CC1c1ccsc1 (stereo unspecified) | 19.3 | 39.8 | 62 |  |  |  | 
